Activity calls are given as the source filed them. The rule behind the calls is not given here.
Key:
[1] = system: Mycobacterium tuberculosis; test: Antimycobacterial activity against PanC deficient Mycobacterium tuberculosis H37RvMA assessed as growth inhibition up to 2 mM after 7 to 14 days; assay type: functional
Summary of the method: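 panC conditional knockdown (<5% wild-type PanC) grown to OD600 ~0.2 in 7H9 with Hyg 50 μg/mL, Km 25 μg/mL, Gm 5 μg/mL, diluted 500-fold. 2-fold serial dilutions from 4 mM starting concentration in 7H9 with half-strength antibiotics, with or without ATc (20 ng/mL) alone or ATc plus pantothenate (50 μg/mL). 37 °C, growth scored visually at 7, 10, 14 days.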

[2] = system: Mycobacterium tuberculosis; test: Antimycobacterial activity against wild type Mycobacterium tuberculosis H37RvMA assessed as growth inhibition up to 250 uM after 7 to 14 days; assay type: functional
Summary of the method: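 H37RvMA grown in 7H9 to OD600 ~0.2, diluted 500-fold into wells holding 2-fold serial compound dilutions (starting concentration 4 mM) in 7H9. Incubated at 37 °C. Growth was read by eye on days 7, 10 and 14.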

[3] = biological target: T1, Pantothenate synthetase (Mycobacterium tuberculosis, UniProt P9WIL5); test: Competitive inhibition of Mycobacterium tuberculosis recombinant PanC expressed in Escherichia coli BL21 (DE3) using pantoic acid and ATP as substrate by Michaelis-Menten equation analysis
T1 sequence (P9WIL5 whole entry): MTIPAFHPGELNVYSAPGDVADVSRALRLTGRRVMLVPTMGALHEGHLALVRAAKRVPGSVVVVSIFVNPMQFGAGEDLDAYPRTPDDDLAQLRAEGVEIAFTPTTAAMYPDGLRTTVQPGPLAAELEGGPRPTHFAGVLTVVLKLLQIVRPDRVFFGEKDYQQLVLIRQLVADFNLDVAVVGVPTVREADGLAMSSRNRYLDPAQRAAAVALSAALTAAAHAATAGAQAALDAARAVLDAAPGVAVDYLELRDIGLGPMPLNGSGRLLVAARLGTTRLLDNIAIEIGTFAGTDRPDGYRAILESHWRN
Summary of the method: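 N-terminal His6 PanC (pET28b, BL21(DE3), Ni-NTA purified), 400 nM. Continuous MesG pyrophosphate-coupled assay with pyrophosphatase and purine nucleoside phosphorylase, A360, 25 °C. Buffer 100 mM HEPES pH 8.0, 10 mM MgCl2, up to 5% DMSO. Pantoic acid varied 50–300 μM at 2.6 mM ATP, 2.4 mM β-alanine, several fixed inhibitor levels, PanC-initiated. Initial rates fit to the competitive equation for Ki.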

CC(C)(C)[C@@H](O)C(=O)NS(=O)(=O)OC[C@H]1O[C@@H](n2cnc3c(N)ncnc32)[C@H](F)[C@@H]1O
growth inhibition (GI) [1]: inactive | growth inhibition (GI) [2]: inactive | Ki [3]: 990 nM

CC(C)(CO)[C@@H](O)CNS(=O)(=O)NC[C@H]1O[C@@H](n2cnc3c(N)ncnc32)[C@H](O)[C@@H]1O
growth inhibition (GI) [1]: inactive | growth inhibition (GI) [2]: inactive | Ki [3]: 3470 nM

CC(C)(C)[C@@H](O)C(=O)NS(=O)(=O)OC[C@H]1O[C@@H](n2cnc3c(N)ncnc32)[C@H](O)[C@@H]1O
growth inhibition (GI) [1]: inactive | growth inhibition (GI) [2]: inactive | Ki [3]: 270 nM

CC(C)(C)[C@@H](O)C(=O)NS(=O)(=O)OC[C@H]1O[C@@H](n2cnc3c(N)ncnc32)[C@@H](O)[C@@H]1O
growth inhibition (GI) [1]: inactive | growth inhibition (GI) [2]: inactive | Ki [3]: 1730 nM

CC(C)(C)[C@@H](O)C(=O)NS(=O)(=O)OC[C@H]1C[C@@H](n2cnc3c(N)ncnc32)[C@H](O)[C@@H]1O
growth inhibition (GI) [1]: inactive | growth inhibition (GI) [2]: inactive | Ki [3]: 870 nM

Reference: ChEMBL document CHEMBL3112410, “Reaction intermediate analogues as bisubstrate inhibitors of pantothenate synthetase” (Bioorg Med Chem, 2014)
